The values that follow come from ChEMBL document CHEMBL3804799, “Synthesis and Biological Evaluation of Novel σ1 Receptor Ligands for Treating Neuropathic Pain: 6-Hydroxypyridazinones” (J Med Chem, 2016).

Structures are written as SMILES.

For series [1], the target named is Sigma non-opioid intracellular receptor 1 (Cavia porcellus, UniProt Q60492). As to the kind of experiment: Displacement of [3H]-(+)-pentazocine from Sigma1 receptor in Dunkin Hartley guinea pig brain membrane after 180 mins by liquid scintillation counting analysis. Put shortly: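 Guinea pig brain (minus cerebellum) P2 membranes in Tris-HCl. Incubated with [³H]-(+)-pentazocine (4.0 nM solution added) in pH 8.0 buffer, 25 °C for 180 min; nonspecific binding with haloperidol. Filtered through PEI-presoaked GF/B filters; scintillation counting. Compounds in 5% DMSO, six concentrations (10⁻⁵–10⁻¹⁰ M). […] At least three experiments.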

A short description of series [2]: Displacement of [3H]-DTG from Sigma2 receptor in Dunkin Hartley guinea pig brain membrane after 120 mins by liquid scintillation counting analysis in presence of sigma1 blocker (+)-SKF-10047. Further details: species or system Cavia porcellus. Put shortly: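 Guinea pig brain P2 membranes incubated with 3 nM [³H]-DTG plus 400 nM (+)-SKF-10047 to block σ1 sites, Tris-HCl pH 8.0, 25 °C for 120 min; nonspecific binding with DTG. Filtration on PEI-presoaked GF/B filters, scintillation counting. […] At least three experiments.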
(Loss of bound radioactivity is the signal in a displacement assay; it reports binding, not function.)

The species entered for series [3] is Cavia porcellus. Nature of the series: Selectivity ratio of Ki for Sigma2 receptor in Dunkin Hartley guinea pig brain membrane to Ki for Sigma1 receptor in Dunkin Hartley guinea pig brain membrane. Put shortly: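 Guinea pig brain P2 membranes, minus cerebellum. σ1: [3H]-(+)-pentazocine, haloperidol for nonspecific binding, 25 °C for 180 min. σ2: 3 nM [3H]-DTG with 400 nM (+)-SKF-10047 masking σ1, DTG for nonspecific binding, 25 °C for 120 min. Six concentrations, 10⁻⁵ to 10⁻¹⁰. Filter-bound radioactivity counted. Hill-fit IC50 converted by Cheng–Prusoff, at least three experiments each; ratio σ2 Ki/σ1 Ki.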

Series [4] is described as follows: Acute toxicity in po dosed Kun Ming mouse assessed as mortality after 24 hrs. To be noted: in vivo. The format is organism-based. The method, boiled down:
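Mice, 10 per group, given a single oral dose (10 mL/kg) of 0.5% methylcellulose vehicle or test compound at 200, 500, 1000, 1500 or 2000 mg/kg. Survivors were counted 24 h after dosing and percent mortality per group was calculated. LD50 was derived by statistical analysis.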

Series [5] concerns the target Voltage-gated inwardly rectifying potassium channel KCNH2 (Homo sapiens, UniProt Q12809). Nature of the series: Inhibition of human ERG expressed in HEK293 cells assessed as tail current at -50 mV holding potential by whole-cell patch clamp method. (The patch-clamp technique gives a direct electrical read-out from membranes.)
For series [6], the system named is Mus musculus. Nature of the series: Antiallodynic activity in Kun Ming mouse assessed as paw licking time at 160 mg/kg, ig administered 15 mins prior to formalin challenge measured after15 to 45 mins post formalin dosing. It counts as functional. The method, boiled down: (§1)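 Mice received 20 μL of 2.5% formalin (0.92% formaldehyde) in the dorsal right hind paw. Time spent licking or biting the paw was scored at 0–5 min (phase I) and 15–45 min (phase II), with a mirror behind the glass cylinder. Vehicle was 30% PEG 400 at 10 mL/kg, given 15 min before formalin. n = 10–12 per group. % antinociception = (LT_V − LT_D)/LT_V × 100.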

The test system of series [7] is Mus musculus. Nature of the series: Antiallodynic activity in Kun Ming mouse assessed as paw biting time at 160 mg/kg, ig administered 15 mins prior to formalin challenge measured after 15 to 45 mins post formalin dosing. It counts as functional. The method, boiled down:
as §1

Series [8] deals with Mus musculus. Nature of the series: Toxicity in Kun Ming mouse assessed as reduction in the permanence time on the rotating rod at 80 mg/kg, ig measured after 30 to 120 mins by rotarod test. The format is organism-based. The settings on record: in vivo, po. The method, boiled down:
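Mice were pre-trained; any that could not stay 300 s on the rod at 10 rpm were excluded. Latency to fall from the rod rotating at 10 rpm was recorded 30, 60, 90 and 120 min after intragastric dosing. 8–10 mice per group.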
(The rotarod test checks motor coordination on a turning rod.)

Sequence of Sigma non-opioid intracellular receptor 1 (Q60492 whole entry): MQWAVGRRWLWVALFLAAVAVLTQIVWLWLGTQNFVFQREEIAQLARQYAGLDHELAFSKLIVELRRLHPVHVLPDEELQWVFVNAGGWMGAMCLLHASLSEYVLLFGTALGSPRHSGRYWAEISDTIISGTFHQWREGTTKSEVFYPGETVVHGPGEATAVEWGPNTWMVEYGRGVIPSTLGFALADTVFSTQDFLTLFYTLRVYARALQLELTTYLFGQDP
Sequence of Voltage-gated inwardly rectifying potassium channel KCNH2 (Q12809 whole entry): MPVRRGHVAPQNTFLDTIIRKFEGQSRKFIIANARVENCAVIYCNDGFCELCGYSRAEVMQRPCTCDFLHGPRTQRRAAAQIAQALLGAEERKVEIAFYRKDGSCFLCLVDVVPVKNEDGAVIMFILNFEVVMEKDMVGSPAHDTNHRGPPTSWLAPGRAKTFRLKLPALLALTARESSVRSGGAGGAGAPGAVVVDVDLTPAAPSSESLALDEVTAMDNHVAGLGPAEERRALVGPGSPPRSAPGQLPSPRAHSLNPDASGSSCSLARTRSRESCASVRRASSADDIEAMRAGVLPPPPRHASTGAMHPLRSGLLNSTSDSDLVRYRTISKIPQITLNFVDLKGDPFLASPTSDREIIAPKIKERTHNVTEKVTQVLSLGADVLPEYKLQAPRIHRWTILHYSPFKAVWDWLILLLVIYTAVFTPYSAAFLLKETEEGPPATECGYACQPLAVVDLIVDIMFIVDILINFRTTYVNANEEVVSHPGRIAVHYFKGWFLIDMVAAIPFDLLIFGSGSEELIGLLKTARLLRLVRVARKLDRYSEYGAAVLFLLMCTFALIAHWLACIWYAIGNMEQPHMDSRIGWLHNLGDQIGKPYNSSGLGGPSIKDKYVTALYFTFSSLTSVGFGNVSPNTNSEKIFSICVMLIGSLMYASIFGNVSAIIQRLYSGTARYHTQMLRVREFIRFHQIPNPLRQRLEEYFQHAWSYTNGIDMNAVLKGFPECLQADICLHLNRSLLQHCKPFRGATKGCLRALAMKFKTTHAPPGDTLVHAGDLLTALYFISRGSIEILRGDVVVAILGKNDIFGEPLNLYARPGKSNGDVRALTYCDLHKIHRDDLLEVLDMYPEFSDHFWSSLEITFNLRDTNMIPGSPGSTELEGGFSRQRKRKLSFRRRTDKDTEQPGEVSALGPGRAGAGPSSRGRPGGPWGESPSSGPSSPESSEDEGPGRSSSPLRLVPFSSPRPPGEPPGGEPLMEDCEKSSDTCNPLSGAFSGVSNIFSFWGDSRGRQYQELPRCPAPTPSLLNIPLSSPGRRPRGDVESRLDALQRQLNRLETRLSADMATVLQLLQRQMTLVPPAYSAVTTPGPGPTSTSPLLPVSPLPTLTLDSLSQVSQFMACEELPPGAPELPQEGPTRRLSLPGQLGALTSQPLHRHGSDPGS

Regarding `Cc1ccc(-n2nc(OCCCN3CCCCC3)ccc2=O)cc1`, the results for the inhibition constant (Ki) in series [1] and in series [2] were 69 nM and 1280 nM, respectively. Besides, the Ratio Ki in series [3] came out at 18.6.
The corresponding values for `O=c1ccc(OCCCCN2CCCCC2)nn1-c1ccccc1` are 124 nM, 1720 nM and 13.9.
The matching figures for `CC1CCN(CCCOc2ccc(=O)n(-c3cc(Cl)cc(Cl)c3)n2)CC1`: 43 nM, 1320 nM and 30.7.
With `O=c1ccc(OCCN2CCCCC2)nn1-c1ccccc1`, the Ki in series [1] and in series [2] was more than 2000 nM in each case.
For the compound `CC1CCN(CCCCOc2ccc(=O)n(-c3ccccc3)n2)CC1`, the Ki (as a rule, a dissociation constant, usually derived from enzyme kinetics or from competition with a known ligand) in series [1] came out at 143 nM; in series [2], 1440 nM. Further, the Ratio Ki in series [3] amounted to 10.1.
With `CC1CCN(CCCOc2ccc(=O)n(-c3ccc(Cl)cc3)n2)CC1`, the inhibition constant (Ki) in series [1] was determined as 9.5 nM; in series [2], 1780 nM. For the same compound, in series [4], the LD50 (commonly the dose at which mortality reaches 50%) at 24 h stood at 717 mg/kg.
Turning to `O=c1ccc(OCCCN2CCOCC2)nn1-c1ccccc1`, the inhibition constant Ki was found to be 66.3 nM in series [1] and 502 nM in series [2]. In addition, the Ratio Ki in series [3] amounted to 7.6.
The matching figures for `CC1CC(C)CN(CCCCOc2ccc(=O)n(-c3ccccc3)n2)C1` (stereo not given): 222 nM, 1370 nM and 6.2.
The matching figures for `CC1CCN(CCCOc2ccc(=O)n(-c3cccc(Cl)c3Cl)n2)CC1`: 55 nM, 1200 nM and 21.8.
`O=C1CCN(CCCOc2ccc(=O)n(-c3ccccc3)n2)CC1`: the values for the Ki in series [1] and in series [2] were 580 nM and more than 2000 nM, respectively.
On to `O=c1ccc(OCCCN2CCCCC2)nn1-c1ccc(Cl)cc1`, for which the Ki amounted to 9.8 nM in series [1] and 1570 nM in series [2]. Moreover, the Ratio Ki in series [3] was 160. For the same compound, the IC50 (as a rule, the concentration needed to halve the response being measured) in series [5] was found to be 1450 nM. For the same compound, the LD50 at 24 h in series [4] was found to be 754 mg/kg.
Regarding `CC1CCN(CCCOc2ccc(=O)n(-c3ccc(Cl)cc3Cl)n2)CC1`, the Ki in series [1] came out at 35 nM; in series [2], 1100 nM. Also, in series [3], the Ratio Ki was 31.4.
`CN1CCCN(CCCOc2ccc(=O)n(-c3ccccc3)n2)CC1`: the inhibitory constant (Ki) was found to be 30.3 nM in series [1] and 508 nM in series [2]. In series [3], the Ratio Ki stood at 16.8.
The corresponding values for `O=c1ccc(OCCCN2CCCCC2)nn1-c1ccc2ccccc2c1` are 74.1 nM, 895 nM and 12.1.
As to `O=c1ccc(OCCCN2CCCCC2)nn1-c1cc(Cl)cc(Cl)c1`, the values for the Ki in series [1] and in series [2] were 30 nM and 1300 nM, respectively. In addition, the Ratio Ki in series [3] is 43.3.
Turning to `CCN1CCN(CCCOc2ccc(=O)n(-c3ccccc3)n2)CC1`, the inhibition constant (Ki) was found to be 40.1 nM in series [1] and 620 nM in series [2]. For the same compound, in series [3], the Ratio Ki is 15.5.
Take `CC1CCN(CCCOc2ccc(=O)n(-c3ccc(F)c(F)c3)n2)CC1`: the Ki in series [1] came out at 15 nM; in series [2], 1700 nM. In series [3], the Ratio Ki came to 113. Moreover, the half-inhibitory concentration (IC50) in series [5] came out at 2680 nM. Also, the LD50 at 24 h in series [4] was found to be 1300 mg/kg. In addition, the values for the Time in series [6] and in series [7] were 59.65 s and 56.43 s, respectively.
As to `CC1CCN(CCCOc2ccc(=O)n(-c3ccc4ccccc4c3)n2)CC1`, the Ki is 84.1 nM in series [1] and 913 nM in series [2]. Moreover, the Ratio Ki in series [3] turned out to be 10.8.
The matching figures for `O=c1ccc(OCCCN2CCCCC2)nn1-c1cc(Cl)ccc1Cl`: 45 nM, 902 nM and 20.
The matching figures for `Cc1ccc(-n2nc(OCCCN3CCC(C)CC3)ccc2=O)cc1`: 61.6 nM, 1550 nM and 25.1.
The corresponding values for `O=c1ccc(OCCCN2CCCCC2)nn1-c1cccc(Cl)c1Cl` are 48 nM, 1620 nM and 33.6.
For `CN1CCN(CCCOc2ccc(=O)n(-c3ccccc3)n2)CC1`, the Ki in series [1] worked out at 31.7 nM; in series [2], 376 nM. In addition, in series [3], the Ratio Ki was found to be 11.9.
For the compound `Cc1c(OCCCN2CCCCC2)nn(-c2ccc(Cl)c(Cl)c2)c(=O)c1C`, the values for the inhibition constant (Ki) in series [1] and in series [2] were 66.6 nM and 1430 nM, respectively. Further, in series [3], the Ratio Ki came to 21.4.
With `CC1CCN(CCCOc2ccc(=O)n(-c3ccc(F)c(Cl)c3)n2)CC1`, the inhibition constant Ki is 10 nM in series [1] and 1630 nM in series [2]. In addition, the Ratio Ki in series [3] was 163. Besides, in series [5], the IC50 was 2160 nM. For the same compound, in series [4], the LD50 at 24 h was 1530 mg/kg. Also, the Time in series [6] is 59.65 s; in series [7], 56.43 s.
Turning to `O=c1ccc(OCCCN2CCCCC2)nn1-c1ccc(Cl)cc1Cl`, the inhibition constant (Ki) in series [1] is 25 nM; in series [2] it was 809 nM. The Ratio Ki in series [3] came out at 32.3.
Take `O=c1ccc(OCCCN2CCCCC2)nn1-c1ccccc1`: the results for the Ki in series [1] and in series [2] were 21.4 nM and 1070 nM, respectively. Further, in series [3], the Ratio Ki was found to be 50.2.
With `O=c1ccc(OCCCN2CCCCC2)nn1-c1ccc(F)cc1`, the Ki in series [1] was 17 nM; in series [2] it was more than 2000 nM.
As for `O=c1ccc(OCCCN2CCCC2)nn1-c1ccccc1`, the Ki in series [1] came to 35.5 nM; in series [2] it was 458 nM. In series [3], the Ratio Ki came to 12.9.
The corresponding values for `CC1CCN(CCCOc2ccc(=O)n(-c3ccccc3)n2)CC1` are 28 nM, 1460 nM and 52.3.
The matching figures for `CN(C)CCCOc1ccc(=O)n(-c2ccccc2)n1`: 108 nM, 818 nM and 7.57.
`O=c1ccc(OCCCN2CCCCC2)nn1-c1ccc(F)c(F)c1`: the inhibition constant Ki in series [1] was 8 nM; in series [2], 1910 nM. The median lethal dose (LD50) at 24 h in series [4] stood at 780 mg/kg.
On to `CC1CCN(CCCOc2ccc(=O)n(-c3ccc(Cl)c(Cl)c3)n2)CC1`, for which the Ki is 5 nM in series [1] and 1740 nM in series [2]. Further, in series [3], the Ratio Ki worked out at 348. The half-inhibitory concentration (IC50) in series [5] worked out at 1460 nM. Further, in series [4], the 50% lethal dose (LD50) at 24 h was determined as 575 mg/kg.
Regarding `O=c1ccc(OCCCN2CCCCC2)nn1C1CCCC1`, the Ki in series [1] and in series [2] was more than 2000 nM in each case.
Take `CC(C)N(CCCOc1ccc(=O)n(-c2ccccc2)n1)C(C)C`: the Ki in series [1] is 98.1 nM; in series [2], 1120 nM. Besides, in series [3], the Ratio Ki was 11.4.
The corresponding values for `O=c1c2ccccc2c(OCCCN2CCCCC2)nn1-c1ccc(Cl)c(Cl)c1` are 140 nM, 1510 nM and 10.8.
The matching figures for `CC1CC(C)CN(CCCOc2ccc(=O)n(-c3ccccc3)n2)C1` (stereo not given): 46 nM, 1820 nM and 39.6.
The corresponding values for `CCN(CC)CCCOc1ccc(=O)n(-c2ccccc2)n1` are 96.5 nM, 1170 nM and 12.1.
In the case of `O=c1c2c(c(OCCCN3CCCCC3)nn1-c1ccc(Cl)c(Cl)c1)CCCC2`, the values for the inhibition constant Ki in series [1] and in series [2] were 104 nM and 934 nM, respectively. For the same compound, the Ratio Ki in series [3] came out at 8.9.
The matching figures for `CC1CCN(CCCOc2ccc(=O)n(-c3cc(Cl)ccc3Cl)n2)CC1`: 60 nM, 870 nM and 14.5.
For `CC1CCN(CCCOc2ccc(=O)n(-c3ccc(F)cc3)n2)CC1`, the values for the Ki in series [1] and in series [2] were 19.8 nM and 1620 nM, respectively. Also, the Ratio Ki in series [3] is 81.7.
Turning to `O=c1ccc(OCCCN2CCCCC2)nn1-c1ccc(F)c(Cl)c1`, the Ki stood at 10 nM in series [1] and 1580 nM in series [2]. Further, the Ratio Ki in series [3] worked out at 158. The IC50 in series [5] is 980 nM. Also, the LD50 at 24 h in series [4] stood at 900 mg/kg.
With `Cc1cc(OCCN2CCOCC2)nn1-c1ccc2ccccc2c1`, the Ki in series [2] is more than 2000 nM. Also, the Activity result in series [8] is recorded as “Toxic”.
